Source: ChEMBL document CHEMBL2434944, “Novel acetamidothiazole derivatives: synthesis and in vitro anticancer evaluation” (Eur J Med Chem, 2013)

What was measured:
NCI-H226 = assay: Growth inhibition of human NCI-H226 cells assessed as cell growth at 10^-5 M after 48 hrs by sulforhodamine B assay relative to control; format: functional; conditions: NCI-H226, 48 h, read-out: Activity
Procedure, shortened: (§1)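 NCI-60 single-dose screen at 10^-5 M. Cells grown in RPMI 1640 with 5% FBS and 2 mM L-glutamine, plated at 5,000–40,000 cells/well according to doubling time, and preincubated 24 h at 37°C, 5% CO2. Compound dissolved in DMSO and added. Exposure 48 h. Adherent cells fixed with cold TCA (10% final), suspension cells with 16% final TCA. Read-out is 0.4% SRB staining, dye solubilised in 10 mM Tris, absorbance at 515 nm. Percent growth is calculated against the time-zero plate and untreated control.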

SF-268 = assay: Growth inhibition of human SF268 cells assessed as cell growth at 10^-5 M after 48 hrs by sulforhodamine B assay relative to control; format: functional; conditions: SF-268, 48 h, read-out: Activity; procedure, shortened: as §1
A549 = assay: Growth inhibition of human A549 cells assessed as cell growth at 10^-5 M after 48 hrs by sulforhodamine B assay relative to control; format: functional; conditions: A549, 48 h, read-out: Activity; procedure, shortened: as §1
SR = assay: Growth inhibition of human SR cells assessed as cell growth at 10^-5 M after 48 hrs by sulforhodamine B assay relative to control; format: functional; conditions: read-out: Activity
Procedure, shortened: (§2)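 NCI-60 single-dose screen, 10^-5 M final. Cells grown in RPMI 1640 with 5% FBS and 2 mM L-glutamine, seeded at 5,000–40,000 cells/well by doubling time. Preincubated 24 h at 37°C, 5% CO2. Compound in DMSO, diluted in medium with gentamicin, then 48 h exposure. Fixed with cold TCA, SRB stained, A515 read. Percent growth vs untreated control, time-zero plate corrected.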

[1] = target: Epidermal growth factor receptor (Homo sapiens, UniProt P00533); assay: Inhibition of human EGFR
NCI-H322M = assay: Growth inhibition of human NCI-H322M cells assessed as cell growth at 10^-5 M after 48 hrs by sulforhodamine B assay relative to control; format: functional; conditions: read-out: Activity; procedure, shortened: as §1
[2] = target: Mitogen-activated protein kinase 1 (Homo sapiens, UniProt P28482); assay: Inhibition of human MAPK1
CCRF-CEM = assay: Growth inhibition of human CCRF-CEM cells assessed as cell growth at 10^-5 M after 48 hrs by sulforhodamine B assay relative to control; format: functional; conditions: read-out: Activity; procedure, shortened: as §1
OVCAR-3 = assay: Growth inhibition of human OVCAR3 cells assessed as cell growth at 10^-5 M after 48 hrs by sulforhodamine B assay relative to control; format: functional; conditions: OVCAR-3, 48 h, read-out: Activity; procedure, shortened: as §1
786-0 = assay: Growth inhibition of human 786-0 cells assessed as cell growth at 10^-5 M after 48 hrs by sulforhodamine B assay relative to control; format: functional; conditions: 786-0, 48 h, read-out: Activity; procedure, shortened: as §1
T47D = assay: Growth inhibition of human T47D cells assessed as cell growth at 10^-5 M after 48 hrs by sulforhodamine B assay relative to control; format: functional; conditions: read-out: Activity; procedure, shortened: as §2
OVCAR-4 = assay: Growth inhibition of human OVCAR4 cells assessed as cell growth at 10^-5 M after 48 hrs by sulforhodamine B assay relative to control; format: functional; conditions: OVCAR-4, 48 h, read-out: Activity; procedure, shortened: as §1
NCI-H23 = assay: Growth inhibition of human NCI-H23 cells assessed as cell growth at 10^-5 M after 48 hrs by sulforhodamine B assay relative to control; format: functional; conditions: NCI-H23, 48 h, read-out: Activity; procedure, shortened: as §1
NCI-H522 = assay: Growth inhibition of human NCI-H522 cells assessed as cell growth at 10^-5 M after 48 hrs by sulforhodamine B assay relative to control; format: functional; conditions: NCI-H522, 48 h, read-out: Activity; procedure, shortened: as §1
UACC-257 = assay: Growth inhibition of human UACC257 cells assessed as cell growth at 10^-5 M after 48 hrs by sulforhodamine B assay relative to control; format: functional; conditions: UACC-257, 48 h, read-out: Activity; procedure, shortened: as §2
RPMI-8226 = assay: Growth inhibition of human RPMI8226 cells assessed as cell growth at 10^-5 M after 48 hrs by sulforhodamine B assay relative to control; format: functional; conditions: RPMI-8226, 48 h, read-out: Activity; procedure, shortened: as §1
IGROV-1 = assay: Growth inhibition of human IGROV1 cells assessed as cell growth at 10^-5 M after 48 hrs by sulforhodamine B assay relative to control; format: functional; conditions: IGROV-1, 48 h, read-out: Activity; procedure, shortened: as §1
MCF7 = assay: Growth inhibition of human MCF7 cells assessed as cell growth at 10^-5 M after 48 hrs by sulforhodamine B assay relative to control; format: functional; conditions: MCF7, 48 h, read-out: Activity; procedure, shortened: as §1
K562 = assay: Growth inhibition of human K562 cells assessed as cell growth at 10^-5 M after 48 hrs by sulforhodamine B assay relative to control; format: functional; conditions: K562, 48 h, read-out: Activity; procedure, shortened: as §1
Thymidylate synthase = Thymidylate synthase (Homo sapiens, UniProt P04818); assay: Inhibition of human thymidylate synthase
Cathepsin K = target: T1, Cathepsin K (Homo sapiens, UniProt P43235); assay: Inhibition of human cathepsin K
T1 sequence (P43235 whole entry): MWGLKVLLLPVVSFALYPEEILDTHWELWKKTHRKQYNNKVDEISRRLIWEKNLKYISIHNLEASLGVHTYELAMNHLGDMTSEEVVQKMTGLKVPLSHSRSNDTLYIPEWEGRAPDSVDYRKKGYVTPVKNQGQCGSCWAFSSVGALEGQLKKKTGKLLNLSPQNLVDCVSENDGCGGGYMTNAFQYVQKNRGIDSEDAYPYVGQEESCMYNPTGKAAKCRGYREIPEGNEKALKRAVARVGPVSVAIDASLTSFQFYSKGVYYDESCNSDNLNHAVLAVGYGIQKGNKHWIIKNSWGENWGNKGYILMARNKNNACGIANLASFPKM

M14 = assay: Growth inhibition of human M14 cells assessed as cell growth at 10^-5 M after 48 hrs by sulforhodamine B assay relative to control; format: functional; conditions: M14, 48 h, read-out: Activity; procedure, shortened: as §1
SN12C = assay: Growth inhibition of human SN12C cells assessed as cell growth at 10^-5 M after 48 hrs by sulforhodamine B assay relative to control; format: functional; conditions: read-out: Activity; procedure, shortened: as §1
HT-29 = assay: Growth inhibition of human HT-29 cells assessed as cell growth at 10^-5 M after 48 hrs by sulforhodamine B assay relative to control; format: functional; conditions: HT-29, 48 h, read-out: Activity; procedure, shortened: as §1
MOLT-4 = assay: Growth inhibition of human MOLT4 cells assessed as cell growth at 10^-5 M after 48 hrs by sulforhodamine B assay relative to control; format: functional; conditions: MOLT-4, 48 h, read-out: Activity; procedure, shortened: as §1
SK-MEL-5 = assay: Growth inhibition of human SK-MEL-5 cells assessed as cell growth at 10^-5 M after 48 hrs by sulforhodamine B assay relative to control; format: functional; conditions: SK-MEL-5, 48 h, read-out: Activity; procedure, shortened: as §1
HCT-15 = assay: Growth inhibition of human HCT15 cells assessed as cell growth at 10^-5 M after 48 hrs by sulforhodamine B assay relative to control; format: functional; conditions: HCT-15, 48 h, read-out: Activity; procedure, shortened: as §1

Chain of Epidermal growth factor receptor (P00533 whole entry): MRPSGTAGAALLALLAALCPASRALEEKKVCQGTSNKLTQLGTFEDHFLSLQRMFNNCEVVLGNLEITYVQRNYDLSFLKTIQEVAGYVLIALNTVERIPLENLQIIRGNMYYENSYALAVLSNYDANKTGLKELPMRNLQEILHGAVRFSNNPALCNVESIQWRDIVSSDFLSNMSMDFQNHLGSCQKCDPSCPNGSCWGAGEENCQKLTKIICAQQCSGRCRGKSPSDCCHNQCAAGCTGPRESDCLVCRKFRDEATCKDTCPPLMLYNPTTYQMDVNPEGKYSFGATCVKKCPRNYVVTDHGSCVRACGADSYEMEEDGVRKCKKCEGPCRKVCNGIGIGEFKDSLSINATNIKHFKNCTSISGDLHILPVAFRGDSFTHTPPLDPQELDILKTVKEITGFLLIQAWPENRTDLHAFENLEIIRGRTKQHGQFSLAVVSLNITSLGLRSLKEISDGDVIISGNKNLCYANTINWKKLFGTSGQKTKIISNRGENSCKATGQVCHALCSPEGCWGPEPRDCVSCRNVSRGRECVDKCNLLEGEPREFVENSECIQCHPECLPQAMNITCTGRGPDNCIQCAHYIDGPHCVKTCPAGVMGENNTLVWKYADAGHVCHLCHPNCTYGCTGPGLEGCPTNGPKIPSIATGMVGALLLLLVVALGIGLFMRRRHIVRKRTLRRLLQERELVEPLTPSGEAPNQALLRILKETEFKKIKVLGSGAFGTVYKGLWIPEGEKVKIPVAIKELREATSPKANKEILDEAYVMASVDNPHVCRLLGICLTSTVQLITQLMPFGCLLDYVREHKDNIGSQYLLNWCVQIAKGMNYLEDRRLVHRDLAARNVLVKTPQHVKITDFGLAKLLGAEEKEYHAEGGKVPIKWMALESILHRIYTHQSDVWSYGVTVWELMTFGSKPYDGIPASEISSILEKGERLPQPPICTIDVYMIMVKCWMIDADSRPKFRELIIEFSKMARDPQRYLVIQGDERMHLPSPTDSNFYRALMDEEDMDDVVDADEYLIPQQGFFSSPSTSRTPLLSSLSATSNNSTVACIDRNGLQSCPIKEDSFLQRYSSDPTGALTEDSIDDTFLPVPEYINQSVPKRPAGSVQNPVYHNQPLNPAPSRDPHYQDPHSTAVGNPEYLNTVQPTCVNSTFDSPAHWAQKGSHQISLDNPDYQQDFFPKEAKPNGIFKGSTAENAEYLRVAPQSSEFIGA
Chain of Thymidylate synthase (P04818 whole entry): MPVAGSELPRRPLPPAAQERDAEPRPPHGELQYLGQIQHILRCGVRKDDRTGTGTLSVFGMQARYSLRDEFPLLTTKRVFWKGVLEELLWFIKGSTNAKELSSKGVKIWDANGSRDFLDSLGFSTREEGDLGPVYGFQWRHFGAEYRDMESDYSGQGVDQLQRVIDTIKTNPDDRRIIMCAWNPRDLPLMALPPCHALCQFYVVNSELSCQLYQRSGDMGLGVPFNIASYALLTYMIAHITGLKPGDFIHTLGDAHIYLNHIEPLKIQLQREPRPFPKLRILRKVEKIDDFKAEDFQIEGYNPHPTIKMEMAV
Chain of Mitogen-activated protein kinase 1 (P28482 whole entry): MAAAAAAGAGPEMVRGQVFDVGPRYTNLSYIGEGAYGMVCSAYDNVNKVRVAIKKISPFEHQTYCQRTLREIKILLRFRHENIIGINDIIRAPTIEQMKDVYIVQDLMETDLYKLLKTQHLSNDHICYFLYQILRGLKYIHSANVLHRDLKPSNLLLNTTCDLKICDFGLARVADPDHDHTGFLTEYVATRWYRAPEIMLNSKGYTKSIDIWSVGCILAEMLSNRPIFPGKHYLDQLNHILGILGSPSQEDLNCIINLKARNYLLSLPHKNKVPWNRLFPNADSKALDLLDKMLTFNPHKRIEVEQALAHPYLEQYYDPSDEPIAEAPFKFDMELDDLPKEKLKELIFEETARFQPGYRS

| Structure (SMILES) | growth at 10 µM (NCI-H226) [%] | growth at 10 µM (SF-268) [%] | growth at 10 µM (A549) [%] | growth at 10 µM (SR) [%] | Ki [1] [µM] | growth at 10 µM (NCI-H322M) [%] | Ki [2] [µM] | growth at 10 µM (CCRF-CEM) [%] | growth at 10 µM (OVCAR-3) [%] | growth at 10 µM (786-0) [%] | growth at 10 µM (T47D) [%] | growth at 10 µM (OVCAR-4) [%] | growth at 10 µM (NCI-H23) [%] | growth at 10 µM (NCI-H522) [%] | growth at 10 µM (UACC-257) [%] | growth at 10 µM (RPMI-8226) [%] | growth at 10 µM (IGROV-1) [%] | growth at 10 µM (MCF7) [%] | growth at 10 µM (K562) [%] | Ki (Thymidylate synthase) [µM] | further results |
| --- | --- | --- | --- | --- | --- | --- | --- | --- | --- | --- | --- | --- | --- | --- | --- | --- | --- | --- | --- | --- | --- |
| Cc1ccc(-c2csc(=N)n2CC(=O)N2CCN(C)CC2)cc1 | 93.1 | 96.7 | 86.8 | 86.5 | 27.4 | 104 | 1.89 | 87.1 | 108 | 101 | 81.6 | 87.4 | 93.3 | 80.6 | 102 | 83.5 | 111 | 93.2 | 82.9 | 19.3 | Ki (Cathepsin K): 8.71 µM; growth at 10 µM (M14): 105%; growth at 10 µM (SN12C): 93.2%; growth at 10 µM (HT-29): 110%; growth at 10 µM (MOLT-4): 76.3%; growth at 10 µM (SK-MEL-5): 87.2%; growth at 10 µM (HCT-15): 91.6% |
| CC(=O)N1CCN(C(=O)Cn2c(-c3ccccc3)csc2=N)CC1 | 88.8 | 100 | 96 | 88.7 | 16.8 | 94.4 | 3.67 | 103 | 102 | 103 | 85.9 | 96.9 | 98.5 | 81.3 | 98.5 | 97.3 | 95.6 | 94.8 | 86.8 | 10.9 | Ki (Cathepsin K): 21.9 µM; growth at 10 µM (M14): 97%; growth at 10 µM (SN12C): 95.8%; growth at 10 µM (HT-29): 101%; growth at 10 µM (MOLT-4): 96.2%; growth at 10 µM (SK-MEL-5): 90.2%; growth at 10 µM (HCT-15): 94.5% |
| CN1CCN(C(=O)Cn2c(-c3ccc(Cl)cc3)csc2=N)CC1 | 95.9 | 98.4 | 90.1 | 78.5 | 15.6 | 95.9 | 8.84 | 89.1 | 101 | 97 | 78.4 | 90.5 | 100 | 86.7 | 104 | 79.1 | 93.1 | 92.2 | 73.1 | 0.34 | Ki (Cathepsin K): 4.58 µM; growth at 10 µM (M14): 98.9%; growth at 10 µM (SN12C): 92.8%; growth at 10 µM (HT-29): 96%; growth at 10 µM (MOLT-4): 75.1%; growth at 10 µM (SK-MEL-5): 100%; growth at 10 µM (HCT-15): 93.1% |
| Cc1ccc(-c2csc(=N)n2CC(=O)N2CCOCC2)cc1 | 94.3 | 101 | 94.1 | 96.2 | 22.9 | 111 | 9.78 | 101 | 108 | 97.9 | 97.4 | 102 | 97.3 | 93 | 103 | 92.8 | 112 | 97.8 | 100 | 4.06 | Ki (Cathepsin K): 51.2 µM; growth at 10 µM (M14): 110%; growth at 10 µM (SN12C): 100%; growth at 10 µM (HT-29): 109%; growth at 10 µM (MOLT-4): 99.7%; growth at 10 µM (SK-MEL-5): 98.2%; growth at 10 µM (HCT-15): 98.1% |
| CN1CCN(C(=O)Cn2c(-c3ccccc3)csc2=N)CC1 | 85.2 | 96.2 | 92 | 74.1 | 41.6 | 90.2 | 4.89 | 97.6 | 95.4 | 101 | 78 | 88.4 | 90 | 82.3 | 106 | 92.5 | 93.2 | 81.4 | 98.2 | 1.14 | Ki (Cathepsin K): 6.22 µM; growth at 10 µM (M14): 94.2%; growth at 10 µM (SN12C): 85.2%; growth at 10 µM (HT-29): 83.8%; growth at 10 µM (MOLT-4): 95.2%; growth at 10 µM (SK-MEL-5): 88.2%; growth at 10 µM (HCT-15): 87.6% |
